The text below walks through data of ChEMBL document CHEMBL4138161, “Discovery of simplified sampangine derivatives as novel fungal biofilm inhibitors” (Eur J Med Chem, 2018).

Values after ≈ are worked out from the molar mass of the structure shown. Active and inactive are the calls of the source. The rule behind the calls is not given here.

The subject of experiment [1] is Candida albicans. Kind of experiment: Antifungal activity against Candida albicans SC5314 after 24 hrs by spectrophotometric analysis. The conditions noted are these: SC5314, 24 h. It is filed as functional. Summed up:
(§1)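 Broth microdilution in RPMI 1640, inoculum 5×10^3 CFU/mL, compounds from 6.4 mg/mL DMSO stocks, 35 ℃ for 24 h. Growth read as OD600; MIC80 taken as lowest concentration giving 80% growth inhibition. Triplicate.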

The test system of a further experiment is Candida parapsilosis. Kind of experiment: Antifungal activity against Candida parapsilosis 22019 after 24 hrs by spectrophotometric analysis. The conditions noted are these: Lodderomyces parapsilosis, 22019, 24 h. It is filed as functional. Summed up:
as §1

Another experiment deals with Aspergillus fumigatus. Kind of experiment: Antifungal activity against Aspergillus fumigatus 07544 after 24 hrs by spectrophotometric analysis. It is filed as functional. Particulars: Aspergillus fumigatus, 07544, 24 h. Summed up: as §1
The subject of a further experiment is Trichophyton rubrum. The experiment in a line: Antifungal activity against Trichophyton rubrum Cmccftla after 24 hrs by spectrophotometric analysis. It is filed as functional. The procedure, abridged:
as §1

For experiment [2], the system named is Candida albicans. Kind of experiment: Antifungal activity against fluconazole-resistant Candida albicans clinical isolate 1010 after 24 hrs by spectrophotometric analysis. It counts as functional. The conditions noted are these: isolate 1010, 24 h. Summed up:
(§2)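 Broth microdilution (MIC80) against fluconazole-resistant clinical C. albicans isolates from a Shanghai hospital. Strains were grown in YPD at 30 ℃. Compounds came from 6.4 mg/mL DMSO stocks and were tested over a concentration series on 5×10^3 CFU/mL inoculum in RPMI 1640 at 35 ℃ for 24 h. OD600 was read; MIC80 is the lowest concentration giving 80% growth inhibition. Done in triplicate.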

For experiment [3], the system named is Candida albicans. Kind of experiment: Antifungal activity against fluconazole-resistant Candida albicans isolate Chang7 clinical isolate after 24 hrs by spectrophotometric analysis. It is filed as functional. Particulars: isolate Chang7, 24 h. Summed up:
as §2

Experiment [4] relates to Candida albicans. Kind of experiment: Antibiofilm activity against Candida albicans SC5314 assessed as disruption of biofilm formation at 12.8 ug/ml. It counts as functional, organism-based.
In experiment [5] the test system is Candida albicans. Kind of experiment: Antibiofilm activity against Candida albicans SC5314 assessed as disruption of biofilm formation at 0.8 ug/ml after 24 hrs by scanning electron microscopic analysis. It is filed as functional, organism-based. The procedure, abridged: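 Biofilm SEM: cells adhered to poly-L-lysine-coated glass disks, 90 min static at 37°C; non-adherent cells removed, then grown in fresh RPMI 1640 with compound at 37°C for 24 h. Fixed in 2% glutaraldehyde in 0.15 M sodium cacodylate (pH 7.2) for 2 h, graded ethanol dehydration, dried 1 h, gold-coated and imaged by SEM.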

Experiment [6] has as its system Candida albicans. Kind of experiment: Antibiofilm activity against Candida albicans SC5314 cultured in YPD media containing 10% FBS assessed inhibition of yeast-to-hypha morphological transition after 3 hrs. It is filed as functional, organism-based. Summed up:
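Yeast-to-hypha transition in YPD with 10% (v/v) FBS across compound concentrations; cell morphology photographed after 3 h at 37°C.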

The subject of experiment [7] is Candida albicans. Kind of experiment: Antibiofilm activity against Candida albicans SC5314 assessed down regulation of HWP1 gene at 0.4 ug/ml after 1 hr by qRT-PCR analysis. It counts as functional, organism-based. The procedure, abridged: (§3)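 Biofilm grown in dishes with 0.4 µg/mL compound or DMSO control for 1 h; total RNA isolated and transcripts quantified by real-time RT-PCR. Normalized to 18S rRNA, expressed as fold change vs untreated SC5314. Mean ± SD of three independent experiments.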

The subject of experiment [8] is Candida albicans. Kind of experiment: Antibiofilm activity against Candida albicans SC5314 assessed down regulation of CEK1 gene at 0.4 ug/ml after 1 hr by qRT-PCR analysis. It is filed as functional, organism-based. Summed up: as §3
In experiment [9] the test system is Candida albicans. The experiment in a line: Antibiofilm activity against Candida albicans SC5314 assessed as disruption of biofilm formation at 6.4 ug/ml. It counts as functional, organism-based.

`CCCc1ccnc2c1C(=O)c1sc([N+](=O)[O-])cc1C2=O`: the MIC80 in the experiment with Candida albicans [1] is 0.5 µg/mL (≈ 1.65 µM); with Candida parapsilosis, 0.5 µg/mL (≈ 1.65 µM); in the experiment on Aspergillus fumigatus, 4 µg/mL (≈ 13.2 µM); against Trichophyton rubrum, 2 µg/mL (≈ 6.62 µM); in the experiment with Candida albicans [2] it was 0.5 µg/mL (≈ 1.65 µM); with Candida albicans [3], 1 µg/mL (≈ 3.31 µM). Further, the outcome with Candida albicans [4], with Candida albicans [5], with Candida albicans [7] and in the experiment with Candida albicans [8] was Active. The Activity result with Candida albicans [6] is “Dose-dependent effect”.

Take `CCc1ccnc2c1C(=O)c1sc([N+](=O)[O-])cc1C2=O`: the MIC80 worked out at 0.5 µg/mL (≈ 1.73 µM) against Candida albicans [1]; 1 µg/mL (≈ 3.47 µM) in the experiment on Candida parapsilosis; 4 µg/mL (≈ 13.9 µM) with Aspergillus fumigatus; 0.5 µg/mL (≈ 1.73 µM) against Trichophyton rubrum; 0.25 µg/mL (≈ 0.867 µM) in the experiment with Candida albicans [2]; 0.25 µg/mL (≈ 0.867 µM) against Candida albicans [3]. In addition, the outcome in the experiment with Candida albicans [9], with Candida albicans [5], in the experiment on Candida albicans [7] and in the experiment on Candida albicans [8] was Active. In the experiment on Candida albicans [6], the Activity entry is “Dose-dependent effect”.
